Assay results reported in ChEMBL document CHEMBL4145666, “In Search of Selectivity in Inhibition of ADAM10” (ACS Med Chem Lett, 2018).

Assays:
[1] = AUC (0 to infinity) in CD-1 mouse plasma at 25 mg/kg, sc by UPLC analysis; type: ADME, organism-based; parameters: dose 25 mg/kg, route subcutaneous, time infinity
Procedure, shortened: (§1)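 Male CD-1 mice, 6–7 weeks old, about 30 g, fed and watered ad libitum. Single dose of 10 mg/kg ip or 25 mg/kg sc, given as 100 μL formulation; n = 3 per time point per route. At set times, blood was taken by cardiac puncture with heparinized syringes and spun to plasma. Brains were harvested after transcardiac saline perfusion, weighed and flash-frozen. Brain levels are in pmol/mg tissue.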

Mus musculus [2] = assay: Time at which brain concentration stays above in-vitro Ki for ADAM10 in CD-1 mouse at 10 mg/kg, ip by UPLC analysis; type: ADME, organism-based; settings: in vivo; procedure, shortened: as §1
Mus musculus [3] = assay: Time at which plasma concentration stays above in-vitro Ki for ADAM10 in CD-1 mouse at 10 mg/kg, ip by UPLC analysis; type: ADME, organism-based; settings: in vivo; procedure, shortened: as §1
[4] = molecular target: Disintegrin and metalloproteinase domain-containing protein 17 (Homo sapiens, UniProt P78536); assay: Inhibition of recombinant human C-terminal His6-tagged ADAM17 (Arg215 to Asn671 residues) expressed in baculovirus infected Sf21 cells using Mca-PLAQAV-Dpa-RSSSR-NH2 as substrate by fluorescence spectrophotometric method
Sequence of Disintegrin and metalloproteinase domain-containing protein 17 (P78536 whole entry, the tested form may be a part): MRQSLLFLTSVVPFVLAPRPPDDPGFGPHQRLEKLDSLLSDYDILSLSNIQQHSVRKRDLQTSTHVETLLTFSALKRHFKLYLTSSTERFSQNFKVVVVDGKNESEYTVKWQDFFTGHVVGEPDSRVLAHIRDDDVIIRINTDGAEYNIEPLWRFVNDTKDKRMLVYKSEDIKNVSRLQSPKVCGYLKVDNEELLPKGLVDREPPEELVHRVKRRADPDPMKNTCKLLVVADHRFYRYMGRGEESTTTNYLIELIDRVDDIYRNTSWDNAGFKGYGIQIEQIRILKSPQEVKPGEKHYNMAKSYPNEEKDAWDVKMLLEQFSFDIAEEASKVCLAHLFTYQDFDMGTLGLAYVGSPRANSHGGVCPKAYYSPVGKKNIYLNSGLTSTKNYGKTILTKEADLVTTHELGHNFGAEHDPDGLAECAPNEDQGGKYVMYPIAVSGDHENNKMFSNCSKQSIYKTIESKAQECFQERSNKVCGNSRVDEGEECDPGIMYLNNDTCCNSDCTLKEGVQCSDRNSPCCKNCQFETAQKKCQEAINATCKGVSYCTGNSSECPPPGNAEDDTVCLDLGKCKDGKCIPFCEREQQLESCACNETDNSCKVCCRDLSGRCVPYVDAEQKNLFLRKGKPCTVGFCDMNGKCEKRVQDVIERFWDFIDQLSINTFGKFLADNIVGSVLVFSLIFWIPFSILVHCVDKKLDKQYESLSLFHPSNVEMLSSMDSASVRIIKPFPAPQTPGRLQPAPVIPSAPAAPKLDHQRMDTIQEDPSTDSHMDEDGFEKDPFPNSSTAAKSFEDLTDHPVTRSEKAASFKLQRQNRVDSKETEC
Procedure, shortened: (§2)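 Enzymes and their substrates were obtained as in earlier work, and inhibition was run by a previously reported protocol. Ki values were measured in triplicate.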

[5] = Elimination half life in CD-1 mouse brain at 25 mg/kg, sc by UPLC analysis; type: ADME, organism-based; settings: read-out: beta t1/2; procedure, shortened: as §1
[6] = molecular target: Matrix metalloproteinase-9 (Homo sapiens) (UniProt P14780); assay: Inhibition of recombinant human MMP9 catalytic domain (Phe107 to Pro449 residues) expressed in Escherichia coli using MOCAc-Pro-Leu-Gly-Leu-A2pr(Dnp)-Ala-Arg-NH2 as substrate at 10 uM by fluorescence spectrophotometric method relative to control
Sequence of Matrix metalloproteinase-9 (Homo sapiens) (P14780 whole entry, the tested form may be a part): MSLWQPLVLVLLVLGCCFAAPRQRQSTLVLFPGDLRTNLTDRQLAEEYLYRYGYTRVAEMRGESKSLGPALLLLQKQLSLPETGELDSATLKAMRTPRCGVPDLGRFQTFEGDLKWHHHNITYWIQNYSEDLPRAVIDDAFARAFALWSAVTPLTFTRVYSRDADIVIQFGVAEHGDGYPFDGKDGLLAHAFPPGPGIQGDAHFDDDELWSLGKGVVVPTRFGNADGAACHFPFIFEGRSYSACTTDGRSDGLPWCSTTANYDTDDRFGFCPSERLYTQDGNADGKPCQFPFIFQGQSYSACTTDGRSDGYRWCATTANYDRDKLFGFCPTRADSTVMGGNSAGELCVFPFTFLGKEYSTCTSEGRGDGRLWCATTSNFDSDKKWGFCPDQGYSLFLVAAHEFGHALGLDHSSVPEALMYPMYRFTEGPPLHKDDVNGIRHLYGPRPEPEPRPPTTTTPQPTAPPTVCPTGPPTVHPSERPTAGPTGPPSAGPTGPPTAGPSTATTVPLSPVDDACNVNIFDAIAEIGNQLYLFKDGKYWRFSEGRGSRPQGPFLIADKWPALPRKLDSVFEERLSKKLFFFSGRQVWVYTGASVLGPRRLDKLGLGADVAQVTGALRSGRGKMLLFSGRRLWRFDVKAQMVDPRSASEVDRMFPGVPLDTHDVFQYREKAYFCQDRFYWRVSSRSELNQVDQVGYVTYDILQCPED
Procedure, shortened: (§3)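 Single inhibitor concentration of 10 μM, reported as percent inhibition. Enzymes and substrates as in earlier work, with inhibition run by a previously reported protocol.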

[7] = AUC (0 to last) in CD-1 mouse brain assessed per mg tissue at 10 mg/kg, ip by UPLC analysis; type: ADME, organism-based; settings: in vivo; procedure, shortened: as §1
[8] = Primary phase half life in CD-1 mouse brain at 10 mg/kg, ip by UPLC analysis; type: ADME, organism-based; settings: read-out: alphat1/2; procedure, shortened: as §1
[9] = molecular target: Matrix metalloproteinase-14 (Homo sapiens) (UniProt P50281); assay: Inhibition of recombinant human MMP14 catalytic domain (89 to 265 residues) expressed in Escherichia coli using MOCAc-Pro-Leu-Gly-Leu-A2pr(Dnp)-Ala-Arg-NH2 as substrate at 10 uM by fluorescence spectrophotometric method relative to control; procedure, shortened: as §3
[10] = AUC (0 to infinity) in CD-1 mouse brain assessed per mg tissue at 25 mg/kg, sc by UPLC analysis; type: ADME, organism-based; parameters: dose 25 mg/kg, route subcutaneous, time infinity; settings: in vivo; procedure, shortened: as §1
[11] = molecular target: T1, Disintegrin and metalloproteinase domain-containing protein 9 (Homo sapiens) (UniProt Q13443); assay: Inhibition of recombinant human C-terminal His10-tagged ADAM9 (Ala206 to Asp697 residues) expressed in mouse cells using McaPLAQAV-Dpa-RSSSR-NH2 as substrate at 10 uM by fluorescence spectrophotometric method relative to control; procedure, shortened: as §3
T1 sequence (whole entry): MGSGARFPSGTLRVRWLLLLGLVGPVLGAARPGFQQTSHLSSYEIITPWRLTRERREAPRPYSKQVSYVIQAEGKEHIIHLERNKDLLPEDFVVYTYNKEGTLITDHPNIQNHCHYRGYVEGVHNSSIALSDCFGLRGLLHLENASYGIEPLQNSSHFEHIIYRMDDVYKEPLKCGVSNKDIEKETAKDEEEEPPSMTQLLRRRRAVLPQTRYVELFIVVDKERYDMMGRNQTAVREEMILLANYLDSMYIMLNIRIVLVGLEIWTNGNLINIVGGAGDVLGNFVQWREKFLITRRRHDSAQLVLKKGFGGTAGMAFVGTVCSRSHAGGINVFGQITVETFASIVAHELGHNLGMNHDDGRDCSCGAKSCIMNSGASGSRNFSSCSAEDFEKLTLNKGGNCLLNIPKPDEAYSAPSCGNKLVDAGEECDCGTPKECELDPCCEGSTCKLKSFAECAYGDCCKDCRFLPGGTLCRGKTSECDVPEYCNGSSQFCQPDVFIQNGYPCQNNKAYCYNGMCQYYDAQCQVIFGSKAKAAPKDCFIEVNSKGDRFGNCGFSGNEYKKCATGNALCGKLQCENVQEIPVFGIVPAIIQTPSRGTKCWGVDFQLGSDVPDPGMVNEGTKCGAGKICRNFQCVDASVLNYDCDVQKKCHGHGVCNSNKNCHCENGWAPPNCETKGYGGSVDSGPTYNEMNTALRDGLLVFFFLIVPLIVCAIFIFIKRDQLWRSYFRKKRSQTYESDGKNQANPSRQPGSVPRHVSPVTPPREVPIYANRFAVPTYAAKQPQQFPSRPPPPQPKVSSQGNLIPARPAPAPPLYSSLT

[12] = AUC (0 to last) in CD-1 mouse plasma at 10 mg/kg, ip by UPLC analysis; type: ADME, organism-based; parameters: dose 10 mg/kg, time 0 - last, route intraperitoneal; procedure, shortened: as §1
[13] = molecular target: T2, Disintegrin and metalloproteinase domain-containing protein 10 (Homo sapiens, UniProt O14672); assay: Inhibition of recombinant human C-terminal His10-tagged ADAM10 (Thr214 to Glu672 residues) expressed in baculovirus infected Sf21 cells using McaKPLGL-Dpa-AR-NH2 as substrate by fluorescence spectrophotometric method; procedure, shortened: as §2
T2 sequence (O14672 whole entry): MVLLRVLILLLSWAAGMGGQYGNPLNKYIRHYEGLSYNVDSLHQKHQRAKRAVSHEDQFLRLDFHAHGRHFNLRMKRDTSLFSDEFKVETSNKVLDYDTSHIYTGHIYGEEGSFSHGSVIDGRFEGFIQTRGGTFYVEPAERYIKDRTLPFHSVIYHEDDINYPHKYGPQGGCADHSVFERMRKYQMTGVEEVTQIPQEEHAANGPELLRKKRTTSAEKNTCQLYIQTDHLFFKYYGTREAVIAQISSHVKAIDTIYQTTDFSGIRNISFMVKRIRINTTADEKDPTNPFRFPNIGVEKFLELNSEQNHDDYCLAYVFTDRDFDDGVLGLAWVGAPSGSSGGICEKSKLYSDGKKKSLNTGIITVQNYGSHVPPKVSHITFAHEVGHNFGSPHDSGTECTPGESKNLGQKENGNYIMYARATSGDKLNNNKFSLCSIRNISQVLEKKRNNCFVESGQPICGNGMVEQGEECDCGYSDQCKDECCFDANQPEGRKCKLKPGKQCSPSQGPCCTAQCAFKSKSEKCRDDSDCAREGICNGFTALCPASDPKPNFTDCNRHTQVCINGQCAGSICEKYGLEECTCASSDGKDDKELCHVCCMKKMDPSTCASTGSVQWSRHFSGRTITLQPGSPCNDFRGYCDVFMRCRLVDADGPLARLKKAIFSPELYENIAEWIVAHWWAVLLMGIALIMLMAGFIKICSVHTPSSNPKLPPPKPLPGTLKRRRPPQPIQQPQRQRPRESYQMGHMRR

[14] = AUC (0 to infinity) in CD-1 mouse brain assessed per mg tissue at 10 mg/kg, ip by UPLC analysis; type: ADME, organism-based; parameters: dose 10 mg/kg, route intraperitoneal, time infinity; settings: in vivo; procedure, shortened: as §1
[15] = AUC (0 to last) in CD-1 mouse plasma at 25 mg/kg, sc by UPLC analysis; type: ADME, organism-based; parameters: dose 25 mg/kg, route subcutaneous, time 0 - last; procedure, shortened: as §1

AUC(0-inf) [1]: 18.5 µM·h
Time (Mus musculus [2]): 20 min
Time (Mus musculus [3]): 6 h
Ki [4]: 900 nM
half-life [5]: 10.5 h
inhibition [6]: 25%
AUClast [7]: 12.1 pmol·min
half-life [8]: 0.48 h
inhibition [9]: 19%
AUC [10]: 77 pmol·min/mg
inhibition [11]: 15%
AUC(0-t) [12]: 2.58 µM·h
Ki [13]: 73 nM
AUC [14]: 14 pmol·min/mg
AUC(0-t) [15]: 18.4 µM·h
Structure (SMILES): O=C(NO)[C@H]1C[C@H](OC(=O)N2CCCC2)CC[C@@H]1C(=O)N1CCC(c2ccccc2)CC1
